From ChEMBL document CHEMBL2380248, “Matrix metalloproteinase inhibitors based on the 3-mercaptopyrrolidine core” (J Med Chem, 2013)
Active and inactive are the calls of the source. The rule behind the calls is not given here.

Key:
[1] = molecular target: 72 kDa type IV collagenase (Homo sapiens, UniProt P08253); assay: Inhibition of MMP-2 (unknown origin) using Mca-PLGLDpa-AR-NH2 as substrate preincubated for 30 mins by fluorescence assay; settings: read-out: Ki(app)
How it was run: (§1)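 Fluorogenic assay at 25°C in 50 mM HEPES pH 7.5, 10 mM CaCl2, 200 mM NaCl, 0.01% Brij-35, 5 μM TCEP. Inhibitor in DMSO preincubated 30 min with enzyme (0.2–7 nM), then started with Mca-PLGLDpa-AR-NH2 (4 μL of […] in 50% DMSO); product release followed at λex 328/λem 393 nm.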

Matrilysin = molecular target: T1, Matrilysin (Homo sapiens, UniProt P09237); assay: Inhibition of MMP-7 (unknown origin) using Mca-PLGLDpa-AR-NH2 as substrate preincubated for 30 mins by fluorescence assay; settings: read-out: Ki(app); how it was run: as §1
T1 sequence (P09237 whole entry): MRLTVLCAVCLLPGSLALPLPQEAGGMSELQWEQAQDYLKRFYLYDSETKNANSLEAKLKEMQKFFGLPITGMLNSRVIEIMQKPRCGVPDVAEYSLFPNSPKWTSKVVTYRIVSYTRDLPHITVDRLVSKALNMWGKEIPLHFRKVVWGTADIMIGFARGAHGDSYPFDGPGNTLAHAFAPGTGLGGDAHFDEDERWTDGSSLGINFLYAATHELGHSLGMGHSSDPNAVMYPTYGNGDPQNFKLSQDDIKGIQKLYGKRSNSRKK

Interstitial collagenase = molecular target: T2, Interstitial collagenase (Homo sapiens, UniProt P03956); assay: Inhibition of MMP-1 (unknown origin) using Mca-PLGLDpa-AR-NH2 as substrate preincubated for 30 mins by fluorescence assay; settings: read-out: Ki(app); how it was run: as §1
T2 sequence (P03956 whole entry): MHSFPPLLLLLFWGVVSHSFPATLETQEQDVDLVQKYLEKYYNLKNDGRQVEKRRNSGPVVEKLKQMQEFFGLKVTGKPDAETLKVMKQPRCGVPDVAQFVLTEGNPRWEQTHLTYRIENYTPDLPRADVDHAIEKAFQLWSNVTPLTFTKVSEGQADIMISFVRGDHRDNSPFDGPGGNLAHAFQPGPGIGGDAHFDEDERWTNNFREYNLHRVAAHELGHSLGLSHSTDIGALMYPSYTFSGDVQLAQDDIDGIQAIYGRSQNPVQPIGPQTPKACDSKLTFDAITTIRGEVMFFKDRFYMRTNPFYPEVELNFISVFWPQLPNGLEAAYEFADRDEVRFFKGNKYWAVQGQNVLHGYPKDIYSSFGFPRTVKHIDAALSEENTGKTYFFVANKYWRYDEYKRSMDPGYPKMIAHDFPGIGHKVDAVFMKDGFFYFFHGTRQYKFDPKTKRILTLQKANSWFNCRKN

[2] = molecular target: T3, Matrix metalloproteinase-9 (Homo sapiens, UniProt P14780); assay: Inhibition of MMP-9 (unknown origin) using Mca-PLGLDpa-AR-NH2 as substrate preincubated for 30 mins by fluorescence assay; settings: read-out: Ki(app); how it was run: as §1
[3] = molecular target: Matrix metalloproteinase-14 (Homo sapiens, UniProt P50281); assay: Inhibition of MMP-14 (unknown origin) using Mca-PLGLDpa-AR-NH2 as substrate preincubated for 30 mins by fluorescence assay; settings: read-out: Ki(app); how it was run: as §1
Stromelysin-1 = Stromelysin-1 (Homo sapiens, UniProt P08254); assay: Inhibition of MMP-3 (unknown origin) using Mca-PLGLDpa-AR-NH2 as substrate preincubated for 30 mins by fluorescence assay; settings: read-out: Ki(app); how it was run: as §1
Collagenase 3 = Collagenase 3 (Homo sapiens, UniProt P45452); assay: Inhibition of MMP-13 (unknown origin) using Mca-PLGLDpa-AR-NH2 as substrate preincubated for 30 mins by fluorescence assay; settings: read-out: Ki(app); how it was run: as §1
[4] = molecular target: T3, Matrix metalloproteinase-9; assay: Inhibition of MMP-9 (unknown origin) at 10000 x IC50 incubated up to 72 hrs prior to enzyme addition measured after 30 mins in presence of 20% fetal bovine serum
How it was run: (§2)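 Aliquots then incubated 30 min with MMP-9 (final ~1 nM) in HEPES buffer before substrate addition; relative rates (νi/νo) taken in triplicate and plotted versus time; mean ± SEM.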

[5] = Cytotoxicity against human MSC assessed as cell killing up to 100 uM after 24 hrs by trypan blue staining-based hemocytometric analysis relative to control
How it was run: (§3)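 Low-passage hMSCs grown in αMEM with L-glutamine, penicillin, streptomycin, 20% FBS at 37°C, 5% CO2; fed every three days to 75% confluency, then given fresh media with inhibitor (log panel 1 μM to 100 μM, constant final DMSO) for 24 h. Cells washed with PBS, trypsinized, pelleted, Trypan Blue counted by hemocytometer; normalized to control, triplicate, mean ± SEM; >20% killing deemed cytotoxic.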

[6] = Stability of the compound in alpha-modified minimum essential medium at 10000 x IC50 up to 72 hrs in presence of fetal bovine serum; format: ADME; settings: cattle; how it was run: as §2
[7] = Cytotoxicity against human MSC assessed as reduction in cell number at 100 uM after 24 hrs by trypan blue staining-based hemocytometric analysis relative to control; design: scale not given: the % may be the effect or the level left; how it was run: as §3

Sequence of Stromelysin-1 (P08254 whole entry): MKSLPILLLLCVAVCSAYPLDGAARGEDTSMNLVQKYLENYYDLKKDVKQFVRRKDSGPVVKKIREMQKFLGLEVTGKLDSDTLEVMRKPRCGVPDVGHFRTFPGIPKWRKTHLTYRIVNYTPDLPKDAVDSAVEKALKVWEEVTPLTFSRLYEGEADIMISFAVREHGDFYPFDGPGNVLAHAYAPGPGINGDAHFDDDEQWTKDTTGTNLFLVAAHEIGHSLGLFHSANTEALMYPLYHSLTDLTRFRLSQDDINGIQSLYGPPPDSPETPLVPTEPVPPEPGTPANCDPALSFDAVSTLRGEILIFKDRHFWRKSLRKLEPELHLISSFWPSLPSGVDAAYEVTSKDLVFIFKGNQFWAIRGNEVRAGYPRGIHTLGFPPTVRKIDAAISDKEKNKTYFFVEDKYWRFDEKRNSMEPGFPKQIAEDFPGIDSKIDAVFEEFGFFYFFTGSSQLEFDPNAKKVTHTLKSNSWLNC
T3 sequence (P14780 whole entry): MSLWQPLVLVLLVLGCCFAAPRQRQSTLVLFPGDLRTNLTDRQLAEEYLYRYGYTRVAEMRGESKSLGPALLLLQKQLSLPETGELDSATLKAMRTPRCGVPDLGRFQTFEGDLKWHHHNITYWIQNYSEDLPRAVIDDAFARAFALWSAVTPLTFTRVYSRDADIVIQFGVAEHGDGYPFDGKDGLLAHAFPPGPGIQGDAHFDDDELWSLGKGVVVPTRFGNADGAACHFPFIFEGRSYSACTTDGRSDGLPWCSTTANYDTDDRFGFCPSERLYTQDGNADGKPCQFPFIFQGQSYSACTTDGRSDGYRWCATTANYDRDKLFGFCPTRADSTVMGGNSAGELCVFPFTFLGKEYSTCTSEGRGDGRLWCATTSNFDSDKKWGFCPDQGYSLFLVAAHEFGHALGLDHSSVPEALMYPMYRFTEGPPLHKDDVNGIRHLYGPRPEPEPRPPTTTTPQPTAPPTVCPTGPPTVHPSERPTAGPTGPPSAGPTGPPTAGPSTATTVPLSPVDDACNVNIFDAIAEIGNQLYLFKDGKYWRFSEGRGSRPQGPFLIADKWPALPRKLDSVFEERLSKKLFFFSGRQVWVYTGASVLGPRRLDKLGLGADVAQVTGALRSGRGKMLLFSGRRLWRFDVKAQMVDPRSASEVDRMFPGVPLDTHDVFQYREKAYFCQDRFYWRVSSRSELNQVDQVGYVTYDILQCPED
Sequence of 72 kDa type IV collagenase (P08253 whole entry): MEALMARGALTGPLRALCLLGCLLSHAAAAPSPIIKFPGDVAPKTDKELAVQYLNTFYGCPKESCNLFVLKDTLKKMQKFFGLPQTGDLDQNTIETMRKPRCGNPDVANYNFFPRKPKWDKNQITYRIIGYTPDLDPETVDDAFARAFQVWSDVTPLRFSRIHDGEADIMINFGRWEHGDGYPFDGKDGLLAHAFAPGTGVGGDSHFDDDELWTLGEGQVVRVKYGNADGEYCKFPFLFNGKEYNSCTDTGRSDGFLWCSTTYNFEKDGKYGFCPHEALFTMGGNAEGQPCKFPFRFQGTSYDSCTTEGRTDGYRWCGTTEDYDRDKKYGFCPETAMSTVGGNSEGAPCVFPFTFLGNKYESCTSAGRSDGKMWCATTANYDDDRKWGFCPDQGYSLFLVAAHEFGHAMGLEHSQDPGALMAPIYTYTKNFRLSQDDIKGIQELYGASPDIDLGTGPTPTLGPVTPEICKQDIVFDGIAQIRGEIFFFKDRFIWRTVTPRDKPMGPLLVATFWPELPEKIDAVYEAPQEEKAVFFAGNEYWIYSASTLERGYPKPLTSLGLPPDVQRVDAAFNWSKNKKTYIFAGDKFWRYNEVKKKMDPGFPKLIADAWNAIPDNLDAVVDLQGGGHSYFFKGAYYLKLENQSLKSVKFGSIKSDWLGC

Row | Structure (SMILES) | Ki [1] [nM] | Ki (Matrilysin) [nM] | Ki (Interstitial collagenase) [nM] | Ki [2] [nM] | Ki [3] [nM] | Ki (Stromelysin-1) [nM] | Ki (Collagenase 3) [nM] | inhibition [4] | Activity [5] | Stability [6] | Activity [7] [%]
1 | CNC(=O)[C@H](Cc1ccccc1)NC(=O)[C@@H](CC(C)C)S[C@H]1CN(C(=O)CCCN2C(=O)c3ccccc3C2=O)C[C@H]1S (mixture of isomers) | 8.5 | 12 | 75 | 3.9 | 6 | 31 |  |  |  |  | 
2 | CN([C@H]1CN(C(N)=O)C[C@@H]1S)S(=O)(=O)c1ccc(Oc2ccccc2)cc1 (racemic) |  | > 25000 |  | 1.1 |  |  |  |  |  |  | 
3 | O=S(=O)(N[C@H]1CCC[C@@H]1S)c1ccc(Oc2ccccc2)cc1 | 4.6 | > 100000 | 2100 | 38 | 31 | > 200000 | 17 |  |  |  | 
4 | O=S(=O)(N[C@H]1CCC[C@@H]1O)c1ccc(Oc2ccccc2)cc1 (racemic) | 50000 | > 200000 | > 200000 | 200000 | > 200000 | > 200000 | 100000 |  |  |  | 
5 | O=S(=O)(N[C@@H]1CCC[C@@H]1S)c1ccc(Oc2ccccc2)cc1 (racemic) | 810 | > 20000 | > 100000 | 970 | 410 |  | 200 |  |  |  | 
6 | O=S(=O)(N[C@H]1CCC[C@H]1S)c1ccc(Oc2ccccc2)cc1 | 430 | > 100000 |  | 280 | 68 |  | 160 |  |  |  | 
7 | O=S(=O)(N[C@H]1CCC[C@@H]1S)c1ccc(Oc2ccccc2)cc1 (racemic) [listing 1 of 2 here] |  |  |  |  |  |  |  | Active |  |  | 
8 | O=S(=O)(N[C@H]1CCC[C@@H]1S)c1ccccc1 (racemic) | 7200 | > 50000 | > 20000 | 9600 | 3000 | > 200000 | 3400 |  |  |  | 
9 | CNC(=O)[C@H](Cc1ccccc1)NC(=O)[C@@H](CC(C)C)S[C@H]1CNC[C@H]1S (mixture of isomers) | 200 | 230 | 260 | 5.3 | 310 | 4100 |  |  |  |  | 
10 | O=S(=O)(N[C@@H]1CNC[C@H]1S)c1ccc(Oc2ccccc2)cc1 |  | 4100 | 6300 |  |  |  |  |  |  |  | 
11 | CNC(=O)[C@H](Cc1ccccc1)NC(=O)[C@@H](CC(C)C)S[C@H]1CN(C(C)=O)C[C@H]1S (mixture of isomers) | 14 | 91 | 99 | 5.7 | 6.2 | 990 |  |  |  |  | 
12 | O=S(=O)(N[C@H]1CCC[C@@H]1S)c1ccc(-c2ccccc2)cc1 (racemic) | 240 |  | 10000 | 630 | 1200 | 10000 | 230 |  |  |  | 
13 | NC(=O)N1C[C@H](NS(=O)(=O)c2ccc(Oc3ccccc3)cc2)[C@@H](S)C1 (racemic) |  | > 25000 |  |  |  |  |  |  | <= 20% | Stable | 
14 | O=S(=O)(N[C@H]1CNC[C@@H]1S)c1ccc(Oc2ccccc2)cc1 (racemic) |  | > 25000 | 25000 |  |  |  |  |  |  |  | 
15 | O=C(N[C@H]1CCC[C@@H]1S)c1ccc(Oc2ccccc2)cc1 (racemic) | 5700 | 5700 | > 200000 | 4300 | > 25000 | > 200000 | 28000 |  |  |  | 
16 | CNC(=O)[C@H](Cc1ccccc1)NC(=O)[C@@H](CC(C)C)S[C@H]1CN(C(=O)CCCCCN2C(=O)c3ccccc3C2=O)C[C@H]1S (mixture of isomers) | 1.7 | 11 | 52 | 0.98 | 7 | 1.9 |  |  |  |  | 
17 | NCCCCCC(=O)N1C[C@H](NS(=O)(=O)c2ccc(Oc3ccccc3)cc2)[C@@H](O)C1 (racemic) | 7000 | > 100000 | > 50000 | 30000 | 85000 | > 100000 | > 200000 |  |  |  | 
18 | CC(=O)NCCCCCC(=O)N1C[C@H](NS(=O)(=O)c2ccc(Oc3ccccc3)cc2)[C@@H](S)C1 (racemic) |  |  | > 6000 |  |  |  |  |  | <= 20% | Stable | 
19 | O=S(=O)(N[C@@H]1CCC[C@H]1S)c1ccc(Oc2ccccc2)cc1 | 67 | 36000 |  | 42 | 10 | > 100000 | 10 |  |  |  | 
20 | O=S(=O)(N[C@H]1CNC[C@@H]1S)c1ccc(Oc2ccccc2)cc1 |  | > 200000 | 50000 |  |  |  |  |  |  |  | 
21 | Cl.NCCCCCC(=O)N1C[C@H](NS(=O)(=O)c2ccc(Oc3ccccc3)cc2)[C@@H](S)C1 (racemic) | 3.1 |  | > 3000 | 3.6 | 6.6 |  |  | Active | <= 20% | Stable | 
22 | O=S(=O)(N[C@@H]1CCC[C@@H]1S)c1ccc(Oc2ccccc2)cc1 | 25000 | > 200000 | > 200000 | > 1600 | 25000 | > 200000 | > 100000 |  |  |  | 
23 | O=S(=O)(N[C@H]1CCC[C@@H]1S)c1ccc(Oc2ccccc2)cc1 (racemic) [listing 2 of 2 here] | 18 | > 20000 | 3400 | 25 | 18 |  | 15 |  | <= 20% | Stable | 40
24 | CNC(=O)[C@H](Cc1ccccc1)NC(=O)[C@@H](CC(C)C)S[C@H]1CN(C(=O)CN2C(=O)c3ccccc3C2=O)C[C@H]1S (mixture of isomers) | 17 | 50 | 110 | 4.9 | 70 | 300 |  |  |  |  | 
25 | O=C(NCCN1C(=O)c2ccccc2C1=O)N1C[C@H](NS(=O)(=O)c2ccc(Oc3ccccc3)cc2)[C@@H](S)C1 (racemic) |  | > 12000 |  |  |  |  |  |  | <= 20% |  | 
